The text below walks through data of ChEMBL document CHEMBL2396626, “Exploiting drug-resistant enzymes as tools to identify thienopyrimidinone inhibitors of human immunodeficiency virus reverse transcriptase-associated ribonuclease H” (J Med Chem, 2013).

The source made the active and inactive calls. The calls are words filed in the database; no cut-off is given here.

Data set [1] is described as follows: Selectivity ratio of CC50 for human CEM-SS cells to EC50 for Human immunodeficiency virus 1 RF isolate. It is filed as ADME, cell-based.
Another data set concerns CEM-SS. As to the kind of experiment: Cytotoxicity against human CEM-SS cells by XTT assay. It is filed as cell-based. The procedure, abridged: (§1)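 Cytopathic-protection format: HIV-1 RF isolate in human T-cell line CEM-SS, with cell viability read by XTT-based assay.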
Background: Tetrazolium assays rely on reduction of a dye to a coloured formazan, in cell work by metabolically active cells.

A short description of data set [2]: Inhibition of RNase H activity of HIV-1 reverse transcriptase p66/p51 T286A mutant using 18 nucleotide 3'-fluorescein-labeled RNA/18 nucleotide 5'-dabsyl-labeled DNA hybrid as substrate after 10 mins by fluorescence spectrometric analysis. Set-up: species or system Human immunodeficiency virus 1.
Data set [3] deals with Human immunodeficiency virus type 1 integrase (Human immunodeficiency virus 1) (UniProt Q7ZJM1). As to the kind of experiment: Inhibition of HIV-1 integrase using DNA duplex as substrate at 50 uM preincubated for 10 mins prior to substrate addition measured after 1 hr.
Data set [4] can be described thus: Inhibition of RNase H activity of HIV-1 reverse transcriptase p66/p51 C280A mutant using 18 nucleotide 3'-fluorescein-labeled RNA/18 nucleotide 5'-dabsyl-labeled DNA hybrid as substrate after 10 mins by fluorescence spectrometric analysis. Set-up: species or system Human immunodeficiency virus 1.
Data set [5] concerns the target Human immunodeficiency virus type 1 reverse transcriptase (Human immunodeficiency virus 1) (UniProt Q72547). As to the kind of experiment: Binding affinity to HIV-1 reverse transcriptase p66/p51 assessed as decrease in melting temperature at 10 uM by differential scanning fluorimetric analysis in presence of Mg2+. Background: DSF heats the sample and reads unfolding from a dye or from intrinsic fluorescence.

Data set [6] has the same target. As to the kind of experiment: Binding affinity to HIV-1 reverse transcriptase p66/p51-RNA/DNA hybrid complex assessed as decrease in melting temperature at 10 uM by differential scanning fluorimetric analysis in presence of Mg2+.
The nature of data set [7]: Inhibition of RNase H activity of HIV-1 reverse transcriptase p66/p51 R284A mutant using 18 nucleotide 3'-fluorescein-labeled RNA/18 nucleotide 5'-dabsyl-labeled DNA hybrid as substrate after 10 mins by fluorescence spectrometric analysis. Also on record: species or system Human immunodeficiency virus 1.
For data set [8], the target named is Human immunodeficiency virus type 1 reverse transcriptase (Human immunodeficiency virus 1) (UniProt Q72547). As to the kind of experiment: Inhibition of RNase H activity of HIV-1 reverse transcriptase using 18 nucleotide 3'-fluorescein-labeled RNA/18 nucleotide 5'-dabsyl-labeled DNA hybrid as substrate by Yonetani-Theorell plot analysis in presence of beta-thujaplicinol. The procedure, abridged:
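Yonetani-Theorell: RNase H rates at 250 nM RNA/DNA substrate, fixed enzyme, thienopyrimidinone 0–5 μM against β-thujaplicinol 0, 0.125, 0.25, 0.5, 1 μM; hydrolysis started with substrate, monitored 60 min; V0/Vi plotted and fitted to two-inhibitor equation with interaction term.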

The nature of data set [9]: Inhibition of RNase H activity of HIV-1 reverse transcriptase p66/p51 V276A mutant using 18 nucleotide 3'-fluorescein-labeled RNA/18 nucleotide 5'-dabsyl-labeled DNA hybrid as substrate after 10 mins by fluorescence spectrometric analysis. Set-up: species or system Human immunodeficiency virus 1.
For data set [10], the system named is Human immunodeficiency virus 1. As to the kind of experiment: Antiviral activity against Human immunodeficiency virus 1 RF isolate infected in human CEM-SS cells by XTT assay. It is filed as functional, organism-based. The procedure, abridged:
as §1

In data set [11] the target is Human immunodeficiency virus type 1 reverse transcriptase (Human immunodeficiency virus 1, UniProt Q72547). As to the kind of experiment: Inhibition of RNase H activity of wild type HIV-1 reverse transcriptase using 18 nucleotide 3'-fluorescein-labeled RNA/18 nucleotide 5'-dabsyl-labeled DNA hybrid as substrate after 10 mins by fluorescence spectrometric analysis.

Data set [12] has as its target Human immunodeficiency virus type 1 reverse transcriptase (Human immunodeficiency virus 1) (UniProt Q72547). The conditions noted are these: 500 uM.

Human immunodeficiency virus type 1 integrase (Human immunodeficiency virus 1), sequence (Q7ZJM1 as listed by the source): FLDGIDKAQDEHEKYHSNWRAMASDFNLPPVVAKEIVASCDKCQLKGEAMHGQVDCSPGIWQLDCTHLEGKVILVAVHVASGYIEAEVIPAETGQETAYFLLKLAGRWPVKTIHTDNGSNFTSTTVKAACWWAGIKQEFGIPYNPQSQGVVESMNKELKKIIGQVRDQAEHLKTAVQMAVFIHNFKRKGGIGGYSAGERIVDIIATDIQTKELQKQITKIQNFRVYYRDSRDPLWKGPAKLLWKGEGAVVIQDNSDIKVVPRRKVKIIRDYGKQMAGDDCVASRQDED

As for `Cc1sc2nc(-c3ccc(O)c(O)c3)[nH]c(=O)c2c1C`, the “Ratio CC50/EC50” value in data set [1] came to 2.3. In the data set on CEM-SS, this compound registered a CC50 of 8900 nM. The IC50 in [2] is 280 nM; in data set [4] it was 320 nM; in data set [7], 300 nM; in data set [9], 390 nM; in data set [11] it was 260 nM. In addition, the inhibition entry in [3] is “inactive”. Moreover, the results for the shift in melting temperature (ΔTm) in data set [5] and in data set [6] were 0.5 °C and 5.8 °C, respectively. Besides, the inhibition entry in data set [8] is “Active”. This compound yielded an EC50 in data set [10] of 3800 nM.

`CC(C)c1ccc(O)c(=O)c(O)c1`: the figures for the ΔTm in [5] and in [12] were 0.5 °C and 2 °C, respectively.

Take `O=c1[nH]c(-c2ccc(O)c(O)c2)nc2sc3c(c12)CCCCC3`: the “Ratio CC50/EC50” value in data set [1] is 4.3. The compound further came in with a cytotoxic concentration (CC50) in the data set with CEM-SS of 6800 nM. Moreover, the half-maximal inhibitory concentration (IC50) in data set [2] is 360 nM; in [4] it was 260 nM; in [7], 550 nM; in data set [9], 370 nM; in [11], 290 nM. Further, in data set [3], the inhibition entry was “inactive”. The ΔTm was found to be 0.5 °C in [5] and 5.9 °C in [6]. Besides, the inhibition result in data set [8] is “Active”. In data set [10], this compound yielded an EC50 of 1600 nM.

As a reminder, the CC50 is the concentration giving 50% cytotoxicity. A higher CC50 goes with better tolerance by the cells. In general, IC50 refers to the concentration that inhibits the measured activity by half. A low value points to inhibition by little substance. As a reminder, the ΔTm is the shift of the melting midpoint relative to a reference. One may read the EC50 as the concentration that produces a half-maximal response. A high value points to lower potency in that assay.
